Source: publication PMC7114172 (ACS Omega, 2020)
Bridge positions count the residues as written; N and C are the ends. Square brackets hold non-standard residues; d marks the D form. Ends that are not written are not given here. Peptide text beside a SMILES is read from it. * marks the point of attachment. Myristoyl = CCCCCCCCCCCCCC(=O)*; Phe(ol) = N[C@H](CO)Cc1ccccc1; Aib = CC(C)(N)C(=O)O; NHCH2CH2OH = OCCN*; For = O=C*

How the values were obtained:
LPS E. coli K-235 = test: LPS binding, dansyl cadaverine; design: species or system Escherichia coli; details: LPS E. coli K-235 280 μg/mL, DC 12 μM, 10 mM phosphate buffer pH 7.4, 25 °C
Method in brief: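 Test peptide was added in small successive aliquots to a preformed DC:LPS complex. […] Excitation was at 340 nm and emission scanned 420–600 nm (slits 2.5/5 nm). Probe occupancy was calculated as (F−F0)/(Fmax−F0), where F0 is DC alone, Fmax is DC at maximum LPS, and F is DC–LPS at each peptide concentration. A positive-control peptide was run first.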

[1] = tested on: E. coli K-12 strain MG1655 (CGSC-7740); details: concentration at which no viable colonies are formed; 10 mM phosphate buffer pH 7.4; cited from earlier work
S. aureus (ATCC 8530) = details: concentration at which no viable colonies are formed; 10 mM phosphate buffer pH 7.4; cited from earlier work

| Molecule | Relative binding affinity to LPS (DC displacement) (LPS E. coli K-235) | MBC, E. coli [1] | MBC, S. aureus (S. aureus (ATCC 8530)) |
| --- | --- | --- | --- |
| CC(=O)NC(C)(C)C(=O)N1CCC[C@H]1C(=O)NC(C)(C)C(=O)N[C@@H](C)C(=O)NC(C)(C)C(=O)N[C@@H](C)C(=O)N[C@@H](CCC(N)=O)C(=O)NC(C)(C)C(=O)N[C@H](C(=O)NC(C)(C)C(=O)NCC(=O)N[C@@H](CC(C)C)C(=O)NC(C)(C)C(=O)N1CCC[C@H]1C(=O)N[C@H](C(=O)NC(C)(C)C(=O)NC(C)(C)C(=O)N[C@@H](CCC(=O)O)C(=O)N[C@@H](CCC(N)=O)C(=O)N[C@H](CO)Cc1ccccc1)C(C)C)C(C)C [alamethicin] (Ac-[Aib]P[Aib]A[Aib]AQ[Aib]V[Aib]GL[Aib]PV[Aib][Aib]EQ[Phe(ol)]; N-terminus assumed) | weak affinity as compared to polymyxin B |  |  |
| CC(C)C[C@@H](NC(=O)[C@H](C)NC(=O)CNC(=O)[C@@H](NC=O)C(C)C)C(=O)N[C@@H](C)C(=O)N[C@@H](C(=O)N[C@H](C(=O)N[C@@H](C(=O)N[C@@H](Cc1c[nH]c2ccccc12)C(=O)N[C@H](CC(C)C)C(=O)N[C@@H](Cc1c[nH]c2ccccc12)C(=O)N[C@H](CC(C)C)C(=O)N[C@@H](Cc1c[nH]c2ccccc12)C(=O)N[C@H](CC(C)C)C(=O)N[C@@H](Cc1c[nH]c2ccccc12)C(=O)NCCO)C(C)C)C(C)C)C(C)C [gramicidin A] (For-VGA[dL]A[dV]V[dV]W[dL]W[dL]W[dL]W-NHCH2CH2OH; N-terminus and C-terminus assumed) | weak affinity as compared to polymyxin B |  |  |
| ACPIFTKIQGTYRGKAKCK (disulfide 2-18 (inferred)) [Phd1] | more affinity as compared to Phd2-3 and MPhd2-3 | 19 µM | 20 µM |
| Myristoyl-ACPIFTKIQGTYRGKAKCK (disulfide 2-18 (inferred)) [MPhd1] | more affinity as compared to Phd2-3 and MPhd2-3 | 5 µM | 5 µM |
| Myristoyl-FCPRRYKQIGTGLPGTKCK (disulfide 2-18 (inferred)) [MPhd2] |  | 6 µM | 5 µM |
| Myristoyl-SCLPKEEQIGKSTRGRKCRRKK (disulfide 2-18 (inferred)) [MPhd3] |  | 4 µM | 4 µM |
| cyclized isooctanoyl BTBB(BF^dLBBT) (lariat or depsi) [polymyxin B] | strong binding compared to HBD2-3 as well as LL37 and melittin |  |  |
